Experimental data reported in ChEMBL document CHEMBL3871272, “Systemic optimization and structural evaluation of quinoline derivatives as transthyretin amyloidogenesis inhibitors” (Eur J Med Chem, 2016).
Active and inactive are the calls of the source. No cut-off for these calls is given here.

How the values were obtained:
Transthyretin [1] = biological target: T1, Transthyretin (Homo sapiens, UniProt P02766); assay: Inhibition of wild type TTR (unknown origin) assessed as inhibition of acid-mediated amyloidogenesis by measuring fibril formation at 7.2 uM preincubated with enzyme followed by amyloidogenesis stimulation by adjusting pH to 4.4 measured after 72 hrs relative to control; set-up: scale not given: the % may be the effect or the level left
Method in brief: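 WT-TTR (3.6 µM, physiological level) was preincubated with inhibitor at 7.2 or 3.6 µM. The pH was then adjusted to 4.4 to trigger fibril formation, 37 °C, 72 h. Fibrils were expressed relative to untreated WT-TTR set at 100%.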

[2] = system: Transthyretin (Homo sapiens), P02766 [V50M]; assay: Inhibition of TTR V30M mutant (unknown origin) assessed as inhibition of acid-mediated amyloidogenesis by measuring fibril formation at 7.2 uM preincubated with enzyme followed by amyloidogenesis stimulation by adjusting pH to 4.4 measured after 72 hrs relative to control; set-up: scale not given: the % may be the effect or the level left
Method in brief: (§1)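 V30M-TTR (3.6 μM) preincubated with inhibitor (3.6 or 7.2 μM), then fibril formation triggered by adjusting pH to 4.4; incubated 37 °C, 72 h. Fibril formation expressed as percent of untreated V30M-TTR (100%).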

[3] = system: Transthyretin (Homo sapiens), P02766 [V50M]; assay: Inhibition of TTR V30M mutant (unknown origin) assessed as inhibition of acid-mediated amyloidogenesis by measuring fibril formation at 3.6 uM preincubated with enzyme followed by amyloidogenesis stimulation by adjusting pH to 4.4 measured after 72 hrs relative to control; set-up: scale not given: the % may be the effect or the level left; method in brief: as §1
Transthyretin [4] = biological target: T1, Transthyretin; assay: Inhibition of wild type TTR (unknown origin) assessed as inhibition of acid-mediated amyloidogenesis by measuring reduction in fibril formation at 3.6 uM preincubated with enzyme followed by amyloidogenesis stimulation by adjusting pH to 4.4 measured up to 120 hrs relative to control
Method in brief: (§2)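 Time-course version of the acid-mediated fibril formation assay: inhibitor at a concentration equal to the TTR tetramer (3.6 μM), preincubated with TTR, then acidified to pH 4.4. Fibril formation followed over 120 h instead of at a fixed 72 h, relative to untreated TTR.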

Transthyretin [5] = biological target: T1, Transthyretin; assay: Inhibition of wild type TTR (unknown origin) assessed as inhibition of acid-mediated amyloidogenesis by measuring fibril formation at 3.6 uM preincubated with enzyme followed by amyloidogenesis stimulation by adjusting pH to 4.4 measured after 72 hrs relative to control; set-up: scale not given: the % may be the effect or the level left
Method in brief: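 WT-TTR (3.6 μM, physiological concentration) preincubated with inhibitor (3.6 or 7.2 μM), then fibril formation triggered by adjusting pH to 4.4; incubated 37 °C, 72 h. Fibril formation expressed as percent of untreated WT-TTR (100%).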

[6] = Terminal half life in Sprague-Dawley rat at 5 mg/kg, po administered as single dose via oral gavage by HPLC/MS/MS method; type: ADME, organism-based; conditions: in vivo, read-out: beta t1/2 (converted)
Method in brief: (§3)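 Five overnight-fasted male SD rats received a single 5 mg/kg dose by gavage needle. Dosing solution 2.5 mg/mL in 10% DMSO, 40% PEG400, 50% saline. Plasma concentration-time profiles were obtained, and parameters were calculated for each animal and then averaged.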

[7] = AUC (0 to infinity) in Sprague-Dawley rat at 2 mg/kg, iv administered as single dose by HPLC/MS/MS method; type: ADME, organism-based; set-up: dose 2 mg/kg, time infinity, route intravenous; conditions: in vivo
Method in brief: (§4)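 Male Sprague-Dawley rats, fasted overnight, 4 animals. Single 2 mg/kg IV dose via tail vein, given as a 1 mg/mL solution in 10% DMSO, 40% PEG400 and 50% saline. Plasma was processed by vigorous mixing and centrifugation at 12,000 g for 10 min, with an internal standard added, then analysed by RP-HPLC. Parameters were calculated for each animal and averaged.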

[8] = AUC (0 to t) in Sprague-Dawley rat at 5 mg/kg, po administered as single dose via oral gavage by HPLC/MS/MS method; type: ADME, organism-based; conditions: in vivo
Method in brief: as §4, with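 “overnight, 5” for “overnight, 4”, “Single 5” for “Single 2”, “mg/kg oral” for “mg/kg IV”, “dose by gavage needle,” for “dose via tail vein,”, “a 2.5” for “a 1”, “by” for “by vigorous”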

[9] = Cmax in Sprague-Dawley rat at 5 mg/kg, po administered as single dose via oral gavage by HPLC/MS/MS method; type: ADME, organism-based; conditions: in vivo; method in brief: as §3
[10] = Tmax in Sprague-Dawley rat at 2 mg/kg, iv administered as single dose by HPLC/MS/MS method; type: ADME, organism-based; conditions: in vivo
Method in brief: (§5)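 Male SD rats, fasted overnight, four animals, single tail-vein IV dose of 2 mg/kg. Dosing solution 1 mg/mL in 10% DMSO, 40% PEG400, 50% saline. Plasma concentrations were measured over time. Parameters were calculated per animal and averaged.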

[11] = Plasma clearance in Sprague-Dawley rat at 2 mg/kg, iv administered as single dose by HPLC/MS/MS method; type: ADME, organism-based; method in brief: as §5
[12] = AUC (0 to t) in Sprague-Dawley rat at 2 mg/kg, iv administered as single dose by HPLC/MS/MS method; type: ADME, organism-based; conditions: in vivo; method in brief: as §4
[13] = Tmax in Sprague-Dawley rat at 5 mg/kg, po administered as single dose via oral gavage by HPLC/MS/MS method; type: ADME, organism-based; conditions: in vivo; method in brief: as §3
[14] = Cmax in Sprague-Dawley rat at 2 mg/kg, iv administered as single dose by HPLC/MS/MS method; type: ADME, organism-based; set-up: dose 2 mg/kg, route intravenous; conditions: in vivo; method in brief: as §5
[15] = Terminal half life in Sprague-Dawley rat at 2 mg/kg, iv administered as single dose by HPLC/MS/MS method; type: ADME, organism-based; conditions: in vivo, read-out: beta t1/2 (converted); method in brief: as §5
Transthyretin [16] = biological target: T1, Transthyretin; assay: Inhibition of wild type TTR (unknown origin) assessed as inhibition of acid-mediated amyloidogenesis by measuring fibril formation preincubated with enzyme followed by amyloidogenesis stimulation by adjusting pH to 4.4 measured after 72 hrs relative to control
[17] = AUC (0 to infinity) in Sprague-Dawley rat at 5 mg/kg, po administered as single dose via oral gavage by HPLC/MS/MS method; type: ADME, organism-based; conditions: in vivo
Method in brief: as §4, with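 “overnight, 5” for “overnight, 4”, “Single 5” for “Single 2”, “mg/kg oral” for “mg/kg IV”, “dose by gavage needle,” for “dose via tail vein,”, “a 2.5” for “a 1”, “by” for “by vigorous”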

[18] = Volume of distribution at steady state distribution in Sprague-Dawley rat at 2 mg/kg, iv administered as single dose by HPLC/MS/MS method; type: ADME, organism-based; conditions: in vivo, read-out: Vdss; method in brief: as §5
[19] = Oral bioavailability in Sprague-Dawley rat at 5 mg/kg administered as single dose by HPLC/MS/MS method; type: ADME, organism-based; conditions: in vivo
Method in brief: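 Bioavailability was taken from dose-normalized AUC0-∞ after oral (5 mg/kg, gavage, n=5) versus IV (2 mg/kg, tail vein, n=4) dosing in fasted male SD rats. Vehicle: 10% DMSO, 40% PEG400, 50% saline.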

[20] = system: Transthyretin (Homo sapiens), P02766 [V50M]; assay: Inhibition of TTR V30M mutant (unknown origin) assessed as inhibition of acid-mediated amyloidogenesis by measuring reduction in fibril formation at 3.6 uM preincubated with enzyme followed by amyloidogenesis stimulation by adjusting pH to 4.4 measured up to 120 hrs relative to control; method in brief: as §2
Transthyretin [21] = biological target: Transthyretin (Homo sapiens, UniProt P02766, V50M); assay: Inhibition of TTR V30M mutant (unknown origin) assessed as inhibition of acid-mediated amyloidogenesis by measuring fibril formation preincubated with enzyme followed by amyloidogenesis stimulation by adjusting pH to 4.4 measured after 72 hrs relative to control

CCc1cc(C#Cc2ccc3ccccc3n2)ccc1O
Activity (Transthyretin [1]): 99%

O=C(O)c1ccc2nc(-c3cc(Cl)cc(Cl)c3)oc2c1
Activity [2]: 3.2%
Activity [3]: 17%
Activity (Transthyretin [1]): 1%
inhibition (Transthyretin [4]): Active
Activity (Transthyretin [5]): 14.8%

Cc1cc(C#Cc2ccc3cc(N)ccc3n2)cc(C)c1O
half-life [6]: 1.59 h
AUC(0-inf) [7]: 1350 ng·h/mL
AUC(0-t) [8]: 226 ng·h/mL
Cmax [9]: 138 ng/mL
Tmax [10]: 4.98 min
clearance [11]: 25.1 mL/min/kg
Activity (Transthyretin [1]): 4.8%
AUC(0-t) [12]: 1330 ng·h/mL
Tmax [13]: 2.45 h
Cmax [14]: 3110 ng/mL
half-life [15]: 2.71 h
IC50 (Transthyretin [16]): 1900 nM
Activity (Transthyretin [5]): 17.9%
AUC(0-inf) [17]: 232 ng·h/mL
Vd [18]: 1.48 L/kg
bioavailability [19]: 6.89%

Cc1cc(C#Cc2ccc3cc(O)ccc3n2)cc(C)c1O
Activity (Transthyretin [1]): 9.6%
IC50 (Transthyretin [16]): 2590 nM
Activity (Transthyretin [5]): 32.1%

Cc1cc(C#Cc2ccc3cc([N+](=O)[O-])ccc3n2)cc(C)c1O
Activity (Transthyretin [1]): 3.6%
IC50 (Transthyretin [16]): 2060 nM
Activity (Transthyretin [5]): 20.9%

CC(C)c1cc(C#Cc2ccc3ccccc3n2)ccc1O
Activity (Transthyretin [1]): 97.3%

Cc1cc(/C=C/c2cc3ccc(O)cc3nc2Cl)cc(C)c1O
inhibition [20]: > 80%
half-life [6]: 3.36 h
Activity [2]: 5%
AUC(0-inf) [7]: 4590 ng·h/mL
AUC(0-t) [8]: 2840 ng·h/mL
Activity [3]: 16.6%
Cmax [9]: 665 ng/mL
Tmax [10]: 4.98 min
clearance [11]: 7.34 mL/min/kg
Activity (Transthyretin [1]): 0.9%
AUC(0-t) [12]: 4510 ng·h/mL
Tmax [13]: 0.598 h
IC50 (Transthyretin [21]): 1630 nM
Cmax [14]: 2380 ng/mL
half-life [15]: 2.75 h
IC50 (Transthyretin [16]): 1490 nM
inhibition (Transthyretin [4]): 7 to 23%
Activity (Transthyretin [5]): 17.7%
AUC(0-inf) [17]: 3120 ng·h/mL
Vd [18]: 1.13 L/kg
bioavailability [19]: 27.2%

Cc1cc(/C=C/c2ccc3cc([N+](=O)[O-])ccc3n2)cc(C)c1O
Activity (Transthyretin [1]): 92.9%

Cc1cc(/C=C/c2ccc3ccccc3n2)cc(C)c1O
Activity (Transthyretin [1]): 26.3%

Oc1ccc(C#Cc2ccc3ccccc3n2)cc1
Activity (Transthyretin [1]): 73.9%

CCc1cc(C#Cc2ccc3ccccc3n2)cc(CC)c1O
Activity (Transthyretin [1]): 93.4%

Cc1cc(/C=C/c2cc3ccccc3nc2Cl)cc(C)c1O
Activity (Transthyretin [1]): 2.3%
Activity (Transthyretin [5]): 33.2%

COc1ccc2nc(C#Cc3cc(C)c(O)c(C)c3)ccc2c1
Activity (Transthyretin [1]): 22.1%

Cc1cc(C#Cc2ccc3ccccc3n2)cc(C)c1O
Activity (Transthyretin [1]): 10.2%
IC50 (Transthyretin [16]): 2180 nM
Activity (Transthyretin [5]): 25.6%

Cc1cc(/C=C/c2ccc3cc(N)ccc3n2)cc(C)c1O
Activity (Transthyretin [1]): 26.8%
Activity (Transthyretin [5]): 51.3%
